HCV core dimer: inhibitors of HCV core protein dimerization, primary screen, biochemical, TR-FRET, high-throughput; actives 0.33% (n = 300,000); inhibition, % at 5 µM; TR-FRET GST/Flag-core106 dimerization, 1536-well; AID 1899, 2009;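 active = inhibition above the mean of all tested compounds plus 3 SD, set per screening campaign, cut at about 45% in these data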
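Assay system: tagged HCV core106 pair (GST and Flag); medium: KF-containing HEPES buffer, pH 7.45, DTT, CHAPS, BSA; also added: Eu donor and XL665 acceptor anti-tag antibodies; dosing: 5 µM single dose; timing: compound-protein-antibody incubation 4 h at 22.5 °C; signal: TR-FRET 671 and 617 nm emission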
ALR H2O2 inh: inhibitors of human ALR sulfhydryl oxidase, primary screen, biochemical, H2O2 detection, HRP-luminol luminescence, single point | actives 3.8% (n = 290,000) | inhibition, % (test concentration not listed) | purified ALR, DTT oxidation | FAD-linked sulfhydryl oxidase ALR (Homo sapiens), P55789;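 active = mean replicate inhibition above about 79%, with every replicate also reaching it, limit read from the data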
Target sequence (P55789 whole entry, looked up): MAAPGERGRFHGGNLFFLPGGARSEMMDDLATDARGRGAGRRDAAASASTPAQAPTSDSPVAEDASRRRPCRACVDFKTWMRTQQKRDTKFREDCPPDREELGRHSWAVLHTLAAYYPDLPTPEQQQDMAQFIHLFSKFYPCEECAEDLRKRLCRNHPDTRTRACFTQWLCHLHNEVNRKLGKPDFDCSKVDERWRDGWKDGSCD
NS3 helicase inh: inhibitors of HCV NS3 helicase, primary screen, biochemical, Cy5 molecular beacon fluorescence; AID 1800, 2009; NS3 helicase DNA unwinding; inhibition, % at 10.9 µM; Hepatitis C virus NS3 helicase; actives 0.56% (n = 290,000);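 active = inhibition above the mean of all tested compounds plus 3 SD, set per campaign, cut at about 35% in these data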;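 note: 0% = DMSO wells and 100% = thioflavine S control wells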
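Control set: DMSO versus 110 µM thioflavine S; Material: NS3 helicase fragment of HCV; Measured by: Cy5 fluorescence at 0 and 60 min, beacon hairpin quenching; Read-out basis: percent inhibition from t60/t0 fluorescence ratio; Times: reaction time 60 min, 25 °C; Repeats: single replicate; Compound dosing: single dose, 10.9 µM nominal final, DMSO 0.8% final.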
EBNA-1 inh: EBNA-1 DNA-binding inhibitors, primary screen, biochemical, fluorescence polarization; actives 0.34% (n = 300,000); inhibition, % at 14.8 µM; AID 1950, 2009; in the data active = inhibition above about 28%
M18AAP inhibitor: PfM18AAP inhibitors, malaria aminopeptidase, primary screen, biochemical, QFRET, recombinant enzyme; H-Glu-NHMec fluorogenic cleavage; inhibition, % at 7.35 µM; actives 1.2% (n = 290,000);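 active = inhibition above the campaign mean inhibition over all tested compounds plus 3 SD, cut at about 28% in these data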;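 note: 0% = plate median of test compound wells and 100% = 2 mM ZnCl2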
ZTA DNA inh: blocks Epstein-Barr virus ZTA, an EBNA-1 counter-screen. P03206. ZTA-DNA binding, fluorescence polarization. inhibition, % at 11 µM. actives 0.15% (n = 320,000). AID 2234; in the data active = inhibition above about 33%
Target sequence (P03206 whole entry, looked up): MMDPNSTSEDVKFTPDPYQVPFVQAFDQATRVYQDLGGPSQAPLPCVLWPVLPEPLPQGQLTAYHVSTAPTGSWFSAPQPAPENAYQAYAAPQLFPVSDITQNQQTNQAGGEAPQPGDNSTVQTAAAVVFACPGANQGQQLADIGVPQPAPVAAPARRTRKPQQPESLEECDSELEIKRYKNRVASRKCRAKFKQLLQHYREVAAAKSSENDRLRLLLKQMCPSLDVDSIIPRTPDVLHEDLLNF
Numbers without * were called inactive; u = inconclusive; x = not tested or not shown. Sampled rows, rich in hits. Any-hit rate of the full collection: about 5.2%.

SMILES	HCV core dimer	ALR H2O2 inh	NS3 helicase inh	EBNA-1 inh	M18AAP inhibitor	ZTA DNA inh
CCOCCCNC(=O)Cn1cc2c(n1)CCCC2	6	-16	14	-5	-11	2
CC(C)(C)c1ccc(C(=O)NCc2nnc(SCC(=O)NC3CCCCC3)o2)cc1	2	44	-5	5	8	6
O=C(c1c(F)cccc1F)N1CCCC(c2nc(-c3ccc(F)cc3)no2)C1 (stereo not drawn)	-5	-6	1	15	-1	8
CC(CCc1ccccc1)NC(=O)COC(=O)C12CC3CC(CC(Br)(C3)C1)C2 (stereo not drawn)	4	x	-6	10	-3	10
COc1cccc(OC)c1C(=O)NC(=O)Oc1c(F)cccc1F	-9	-16	10	-5	-16	-5
O=C(O)Cn1c(SCc2ccccc2)nc2ccccc21	-1	-7	0	-2	-3	6
COc1cc(C#N)c(N=C(SCC#N)N2CCOCC2)cc1OC	-1	98*	-4	1	2	9
O=C(O)CSc1c(-c2ccccc2)[nH]c2ccccc12	-9	98*	-1	-4	1	2
COC(=O)/C=C/C(=O)Nc1ccc(O)c(Cl)c1	8	100*	2	6	7	1
Cc1cccc(/C=N/NC(=O)c2ccc(NC(=O)c3cccc(Cl)c3)cc2)n1	2	-8	-7	23	3	7
CCN(CC(=O)Nc1ccc(C)c(F)c1)CC(=O)NC(C)(C)C	4	1	2	1	-1	6
CN(C)c1ccc(N2C(=O)CSC2=S)cc1	-4	34	30	6	21	-5
Cc1cc(C)nc(OC(=O)c2ccc(Cl)cc2Cl)n1	-1	98*	-13	-12	2	5
O=C(CNC(=O)c1ccccc1F)NCCN1C(=O)S/C(=C\c2ccc3c(c2)OCO3)C1=O	x	x	x	x	x	-7
CCCCOC(=O)Nc1ccc(N2CCCCC2)cc1	3	78*	-2	2	1	-4
O=C1C([N+](=O)[O-])=C(O)c2cccc3cccc1c23	x	2	24	x	32*	x
CN1/C(=C/C(=O)c2nc(S(C)(=O)=O)ncc2Cl)C(C)(C)c2ccccc21	12	98*	3	5	-17	2
CS(=O)(=O)CCC(C(=O)O)N1C(=O)c2ccc(Oc3ccc(Cl)cc3)cc2C1=O (stereo not drawn)	-1	-3	11	-3	2	18
CCN(CC)c1ccc(NC(=O)c2cnn(CC)c2)cc1	-24	99*	10	3	2	-1
O=C(CN1C(=O)CCC1=O)Nc1nc(-c2nc3ccccc3s2)cs1	-8	95*	2	-12	3	4
CN1/C(=C\C(=O)c2ccco2)C(C)(C)c2ccccc21	4	29	-5	39*	6	147*
Nc1c(/C=C2/C=CC(=O)C(O)=C2)c(=O)nc2sc(CC(=O)N3CCCCC3)nn12	-7	99*	30	-5	64*	-8
Cc1ccc2c(c1)C(c1ccccc1)N(C(=O)c1ccc(Br)cc1)CC(=O)N2 (stereo not drawn)	x	2	-1	x	-4	x
O=C1CCC/C(=N/NC(=O)c2ccc(NS(=O)(=O)c3cccs3)cc2)C1	-2	82*	35	11	23	8
COC(=O)c1ccc(N2CCCCC2)c(NC(=O)c2ccco2)c1	5	38	-8	1	4	9
SMILES	HCV core dimer	ALR H2O2 inh	NS3 helicase inh	EBNA-1 inh	M18AAP inhibitor	ZTA DNA inh
Cc1ccc(S(=O)(=O)N2CCN(S(=O)(=O)N3CCCCC3)CC2)c(C)c1	3	100*	15	5	-1	-11
Cc1cccn2c(=O)c3cc(C(=O)NCc4ccco4)c(=N)n(CCOCCO)c3nc12	18	-3	3	-12	29*	-15
O=C(CCc1ccccc1)NNC(=S)NC(=O)c1ccc(Cl)cc1	0	99*	-8	-7	4	0
Cc1ccc(-n2c([C@@H]3C[C@H]3c3ccccc3)n[nH]c2=S)cc1	8	85*	1	-3	15	5
N#C/C(=N/Nc1ccccc1[N+](=O)[O-])C(N)=S	-7	-1	-4	-2	-5	3
N#CC1=C(SCc2ccccc2)NC(=O)CC1c1ccc(O)cc1 (stereo not drawn)	-1	-5	3	-15	29*	-15
c1c2c(cc3sc(N4CCCCC4)nc13)OCO2	-10	99*	-2	-8	7	-23
CC[C@@H]1[C@H]2CCCC(=O)N3CC[C@@H](C[C@@H]1Nc1ccccc1)[C@@H]23	11	99*	-14	-2	2	12
COc1ccc(Nc2nc3ccccc3n2C)cc1	2	77*	6	3	-15	15
COc1ccc(C(=O)CSC#N)cc1OC	-16	99*	-13	4	2	3
C[C@H](CO)N1C[C@H](C)[C@@H](CN(C)S(=O)(=O)c2cn(C)cn2)Oc2ccc(NC(=O)NC3CCCCC3)cc2C1=O	x	4	x	x	x	x
CC1CN(CC(O)COc2ccc(C#N)cc2)CCN1CC(O)COc1ccc(C#N)cc1 (stereo not drawn)	6	1	1	2	1	4
C=CCOC(=O)C1=C(C)NC(SCC(=O)Nc2nccs2)=C(C#N)C1c1cccs1 (stereo not drawn)	49*	-2	-3	8	-10	-14
Cc1ccc(CN2C(=O)S/C(=C\c3ccccc3OCC(=O)O)C2=O)cc1	8	97*	19	2	4	16
CCOc1cc(CNc2cccc3[nH]c(C)nc23)ccc1OC	-10	98*	-18	-4	3	-3
O=C(Nc1cccc(S(=O)(=O)N2CCCCCC2)c1)C1CCC1	2	3	x	6	x	7
CCC(C)C(=O)N1CCc2cc(-c3csc(N)n3)ccc21 (stereo not drawn)	-4	98*	-8	4	3	-14
CCn1c(SCC(=O)NC(=O)NCc2ccco2)nc2sc(C)c(C)c2c1=O	51*	u	9	28*	13	-11
CCN1CCN(Cc2c(C(=O)N/N=C(\C)c3ccc(Cl)c(Cl)c3)nnn2-c2nonc2N)CC1	-4	x	-11	5	0	7
CN1CCN(NC(=O)/C=C/c2cccc([N+](=O)[O-])c2)CC1	-4	34	0	-3	-4	-11
COCCN(Cc1nc2ccccc2c(=O)[nH]1)C(=O)COc1cccc(C(C)=O)c1	x	1	x	x	x	-1
CN(CCc1ccccc1)C(=O)c1cccc(NC(=O)Cc2cccc([N+](=O)[O-])c2)c1	x	2	x	x	x	x
Fc1ccc(Nc2c(-c3ccco3)nc3ccccn23)cc1	-9	x	5	-3	-2	4

High-throughput results as filed in PubChem.
